# Measured values taken from ChEMBL document CHEMBL2040708, “Rational design, synthesis, and pharmacological properties of pyranochalcone derivatives as potent anti-inflammatory agents” (Eur J Med Chem, 2012).
# Activity calls are given as the source filed them. The calls are words filed in the database; no cut-off is given here.
# Experiments:
# [1] = molecular target: T1, Nitric oxide synthase, inducible (Mus musculus, UniProt P29477); experiment: Inhibition of iNOS in mouse RAW264.7 cells assessed as inhibition of LPS-induced nitric oxide production for 2 hrs by DAF-FMDA dye based fluorometric assay; type: cell-based
# T1 sequence (P29477 whole entry): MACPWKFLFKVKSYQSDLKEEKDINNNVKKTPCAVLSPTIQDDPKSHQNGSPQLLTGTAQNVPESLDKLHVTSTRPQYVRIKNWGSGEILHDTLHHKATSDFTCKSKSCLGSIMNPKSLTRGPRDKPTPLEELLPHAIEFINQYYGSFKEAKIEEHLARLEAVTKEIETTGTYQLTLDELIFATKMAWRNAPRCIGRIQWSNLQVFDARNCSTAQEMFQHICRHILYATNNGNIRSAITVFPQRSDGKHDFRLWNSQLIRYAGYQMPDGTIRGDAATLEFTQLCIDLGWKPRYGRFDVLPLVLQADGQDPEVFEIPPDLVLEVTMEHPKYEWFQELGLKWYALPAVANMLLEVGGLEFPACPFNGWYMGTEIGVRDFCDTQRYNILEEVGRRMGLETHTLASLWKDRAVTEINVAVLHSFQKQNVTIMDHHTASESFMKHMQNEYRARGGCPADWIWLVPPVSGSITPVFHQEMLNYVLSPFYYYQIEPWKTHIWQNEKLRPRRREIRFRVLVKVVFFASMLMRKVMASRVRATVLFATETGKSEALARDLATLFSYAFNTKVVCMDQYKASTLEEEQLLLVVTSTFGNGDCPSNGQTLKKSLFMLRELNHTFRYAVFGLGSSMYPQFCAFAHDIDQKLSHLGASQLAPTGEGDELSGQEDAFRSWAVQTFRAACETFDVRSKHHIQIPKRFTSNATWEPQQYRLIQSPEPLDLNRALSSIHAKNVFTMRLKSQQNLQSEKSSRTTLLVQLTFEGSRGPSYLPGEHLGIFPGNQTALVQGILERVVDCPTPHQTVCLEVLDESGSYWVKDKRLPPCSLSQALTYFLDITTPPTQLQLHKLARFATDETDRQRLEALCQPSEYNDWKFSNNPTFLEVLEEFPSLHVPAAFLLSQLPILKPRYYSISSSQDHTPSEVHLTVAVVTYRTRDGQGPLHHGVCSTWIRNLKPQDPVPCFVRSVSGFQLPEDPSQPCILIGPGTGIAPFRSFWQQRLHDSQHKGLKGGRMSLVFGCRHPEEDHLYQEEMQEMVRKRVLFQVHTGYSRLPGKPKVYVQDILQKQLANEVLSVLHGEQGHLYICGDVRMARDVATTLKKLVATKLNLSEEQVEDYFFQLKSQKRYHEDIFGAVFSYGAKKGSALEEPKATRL
# RAW264.7 [2] = experiment: Cytotoxicity against mouse RAW264.7 cells after 24 hrs by MTT assay in the absence of LPS; type: cell-based; details: RAW264.7, 24 h
# Procedure, shortened: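 RAW264.7 cells at 5 × 10⁴/well, exposed to a range of concentrations in serum-free medium for 24 h. MTT (5 mg/mL in saline) added for a further 4 h, formazan dissolved in DMSO, absorbance read at 540 nm. Viability expressed relative to the blank control.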
# RAW264.7 [3] = experiment: Cytotoxicity against mouse RAW264.7 cells after 24 hrs by MTT assay in the presence of LPS; type: cell-based; details: RAW264.7, 24 h
# Mus musculus = experiment: Antiinflammatory activity in ICR mouse assessed as decrease in carrageenan-induced paw edema at 10 mg/kg, ip administered 30 mins prior to carrageenan-challenge measured at 4 hrs relative to vehicle treated control; type: functional; details: route intraperitoneal
# Procedure, shortened: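 Male ICR mice dosed i.p. 30 min before subplantar injection of freshly prepared 1% carrageenan suspension into the right hind paw. Footpad thickness measured with a gauge caliper at 1, 2, 3, 4 and 5 h. Inhibition calculated from increase in paw thickness versus the control group; mean (SEM), n = 5.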
# Rattus norvegicus [4] = experiment: Antiarthritic activity in Lewis rat adjuvant-induced arthritis model assessed as decrease in complete Freund's adjuvant-induced arthritis administered daily oral doses for 14 days post inflammation development signs; type: functional, organism-based
# Procedure, shortened: (§1)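 Male Lewis rats, 12 weeks old, six per group, injected with CFA at the tail base. Vehicle (2% Tween 80/0.5% methylcellulose) given orally for 7 d until full joint inflammation, then randomized and dosed orally daily for 14 d at 10 or 25 mg/kg. Arthritis scored daily on hind paw erythema, swelling, joint tenderness, movement and posture. Body weight tracked; means ± S.E.M.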
# Rattus norvegicus [5] = experiment: Antiarthritic activity in Lewis rat adjuvant-induced arthritis model assessed as decrease in complete Freund's adjuvant-induced weight loss administered daily oral doses for 14 days post inflammation development signs; type: functional, organism-based; procedure, shortened: as §1
# Rattus norvegicus [6] = experiment: Antiarthritic activity in Lewis rat adjuvant-induced arthritis model assessed as decrease in complete Freund's adjuvant-induced suppression of histopathological changes at 25 mg/kg/day, po for 14 days post inflammation development signs by Hematoxylin and eosin staining; type: functional, organism-based
# Procedure, shortened: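 CFA-induced arthritis in male Lewis rats, dosed orally each day for 14 d after a 7 d vehicle lead-in. Animals sacrificed, foot pads fixed in neutral buffered formal saline and embedded in paraffin. 5 µm sections stained with H&E and examined under the microscope.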
SMILES,IC50 [1] [µM],IC50 (RAW264.7 [2]) [µM],IC50 (RAW264.7 [3]) [µM],inhibition in vivo at 10 mg/kg (Mus musculus) [%],inhibition (Rattus norvegicus [4]),inhibition (Rattus norvegicus [5]),inhibition (Rattus norvegicus [6])
COc1ccc2c(c1)c(CC(=O)O)c(C)n2C(=O)c1ccc(Cl)cc1 [INDOMETHACIN],20,> 80,> 80,45.8,–,–,–
COc1cc(/C=C/C(=O)c2ccc3c(c2O)C=CC(C)(C)O3)cc(OC)c1OC,6.2,> 80,> 80,34.4,–,–,–
CC1(C)C=Cc2c(ccc(C(=O)/C=C/c3cccc(F)c3)c2O)O1,5.4,> 80,> 80,9,–,–,–
COc1ccc(/C=C/C(=O)c2ccc3c(c2O)C=CC(C)(C)O3)cc1OC,7.9,> 80,> 80,52.4,Dose-dependent effect,Active,Active
CC1(C)C=Cc2c(ccc(C(=O)/C=C/c3ccc(Br)cc3)c2O)O1,17.8,> 80,> 80,27.6,–,–,–
